This passage reports IC50 and inhibition results from ChEMBL document CHEMBL1909578, “New diarylureas and diarylamides containing 1,3,4-triarylpyrazole scaffold: Synthesis, antiproliferative evaluation against melanoma cell lines, ERK kinase inhibition, and molecular docking studies” (Eur J Med Chem, 2011).

SMILES strings stand for the structures.

In assay [1] the test system is SK-MEL-28. As to the kind of experiment: Antiproliferative activity against human SK-MEL-28 cells after 48 hrs by SRB assay. Format: functional, cell-based. The settings on record: SK-MEL-28, 48 h. In a few lines:
(§1)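 NCI melanoma panel grown in RPMI 1640 with 5% FBS and 2 mM glutamine. Seeded at 5000–40,000 cells/well, then 24 h before dosing, with time-zero plates fixed. Five concentrations (10-fold or 1/2-log dilutions from DMSO stock) for 48 h. Cells TCA-fixed, stained with 0.4% SRB, read at 515 nm. IC50 is 50% reduction in net protein increase, from (Ti−Tz)/(C−Tz).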
A general note: Sulforhodamine B stains cellular protein and so reports cell mass.

Assay [2] can be described thus: Antiproliferative activity against human A375P cells after 48 hrs by MTT assay. Format: functional, cell-based. In a few lines:
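A375P cells grown in DMEM with 10% FBS and 1% penicillin/streptomycin at 37 °C, 5% CO2. Cells detached with 0.05% trypsin-0.02% EDTA, seeded at 5×10^3 cells/well, and left 24 h. Then exposed for 48 h to 12-point 3-fold serial dilutions. Viability read by MTT reduction, absorbance at 590 nm. IC50 derived from the concentration-response curve.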
In general terms: Formazan colour is commonly taken as a measure of viable cells.

Assay [3] concerns UACC-257. The assay is described as follows: Antiproliferative activity against human UACC257 cells after 48 hrs by SRB assay. The settings on record: UACC-257, 48 h. In kind it is functional, cell-based. In a few lines:
as §1

For assay [4], the system named is UACC-62. The assay is described as follows: Antiproliferative activity against human UACC62 cells after 48 hrs by SRB assay. Format: functional, cell-based. The settings on record: UACC-62, 48 h. In a few lines:
as §1

In assay [5] the test system is SK-MEL-2. As to the kind of experiment: Antiproliferative activity against human SK-MEL-2 cells after 48 hrs by SRB assay. In kind it is functional, cell-based. The settings on record: SK-MEL-2, 48 h. In a few lines: as §1
Assay [6] deals with MDA-MB-435. As to the kind of experiment: Antiproliferative activity against human MDA-MB-435 cells after 48 hrs by SRB assay. Format: functional, cell-based. The settings on record: MDA-MB-435, 48 h. The gist of the method:
as §1

Assay [7] relates to SK-MEL-5. As to the kind of experiment: Antiproliferative activity against human SK-MEL-5 cells after 48 hrs by SRB assay. Format: functional, cell-based. The settings on record: SK-MEL-5, 48 h. The gist of the method:
as §1

The test system of assay [8] is LOX IMVI. As to the kind of experiment: Antiproliferative activity against human LOXIMVI cells after 48 hrs by SRB assay. In kind it is functional, cell-based. In a few lines:
as §1

In assay [9] the test system is M14. As to the kind of experiment: Antiproliferative activity against human M14 cells after 48 hrs by SRB assay. In kind it is functional, cell-based. The settings on record: M14, 48 h. In a few lines:
as §1

Assay [10] addresses Mitogen-activated protein kinase; ERK1/ERK2 (Homo sapiens) (UniProt P27361+P28482). The assay is described as follows: Inhibition of ERK1/2 phosphorylation in human A375P cells after 24 hrs by immunoblotting. Format: cell-based. The gist of the method: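 A375P melanoma cells treated with 1, 3 and 10 μM compound for 24 h. Lysed in RIPA buffer, sonicated, centrifuged, and protein quantified by DC assay. Lysates run on SDS-PAGE and immunoblotted for phospho-ERK1/2, with β-actin as loading reference.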
Background: A western blot detects proteins with antibodies after separation by electrophoresis.

Chain of Mitogen-activated protein kinase; ERK1/ERK2 (Homo sapiens) (P27361 whole entry, looked up): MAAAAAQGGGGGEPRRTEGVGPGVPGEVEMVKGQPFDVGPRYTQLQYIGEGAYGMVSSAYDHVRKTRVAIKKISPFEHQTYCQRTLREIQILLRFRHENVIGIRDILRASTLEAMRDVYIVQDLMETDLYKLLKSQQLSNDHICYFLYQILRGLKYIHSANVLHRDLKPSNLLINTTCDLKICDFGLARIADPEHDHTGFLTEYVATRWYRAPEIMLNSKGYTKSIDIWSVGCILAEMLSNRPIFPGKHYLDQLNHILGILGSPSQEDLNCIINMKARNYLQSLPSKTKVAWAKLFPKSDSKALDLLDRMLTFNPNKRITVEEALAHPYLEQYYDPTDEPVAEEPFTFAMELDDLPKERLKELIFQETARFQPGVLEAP
Chain of Mitogen-activated protein kinase; ERK1/ERK2 (Homo sapiens) (P28482 whole entry, looked up): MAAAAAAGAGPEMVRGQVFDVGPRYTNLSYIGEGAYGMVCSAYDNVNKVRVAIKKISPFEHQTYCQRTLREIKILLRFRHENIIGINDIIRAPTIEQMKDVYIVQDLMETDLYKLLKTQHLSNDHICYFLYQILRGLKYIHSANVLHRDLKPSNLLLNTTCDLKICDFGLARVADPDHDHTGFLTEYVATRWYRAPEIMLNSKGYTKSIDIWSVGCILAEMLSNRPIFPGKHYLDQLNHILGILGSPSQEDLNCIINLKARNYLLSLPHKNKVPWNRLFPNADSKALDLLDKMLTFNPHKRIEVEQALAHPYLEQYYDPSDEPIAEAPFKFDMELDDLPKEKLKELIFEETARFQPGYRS

With `COc1cc(-c2nn(-c3ccc(NC(=O)Nc4ccc(Cl)c(C(F)(F)F)c4)cc3)cc2-c2ccncc2)ccc1Cl`, the IC50 in [1] stood at 1880 nM; in assay [2] it was 14000 nM; in [3], 1640 nM; in assay [4] it was 1770 nM; in assay [5], 1630 nM; in assay [6], 1600 nM. The values for the IC50 in [7], in [8] and in assay [9] were 1570 nM, 1430 nM and 1740 nM, respectively.

For `COc1cc(-c2nn(-c3ccc(NC(=O)c4ccc(Cl)c(Cl)c4)cc3)cc2-c2ccncc2)ccc1Cl`, the IC50 in assay [1] is 40300 nM; in assay [2], 13000 nM; in assay [3], above 100000 nM; in [4], 6340 nM; in assay [5], 5740 nM; in assay [6], 7130 nM. The figures for the IC50 in assay [7], in [8] and in [9] were 1650 nM, 2760 nM and 22400 nM, respectively.

For `O=C(Nc1ccc(-n2cc(-c3ccncc3)c(-c3ccc(Cl)c(O)c3)n2)cc1)c1cc(Cl)cc(Cl)c1`, the IC50 was 2750 nM in assay [1]; 6800 nM in [2]; 5700 nM in [3]; 2730 nM in assay [4]; 6910 nM in assay [5]; 3780 nM in [6]. For the same compound, the IC50 in [7] worked out at 1400 nM; in assay [8] it was 1190 nM; in assay [9], 1510 nM.

For `COc1cc(-c2nn(-c3ccc(NC(=O)Nc4ccc(Cl)c(Cl)c4)cc3)cc2-c2ccncc2)ccc1Cl`, the half-inhibitory concentration (IC50) was 3940 nM in assay [1]; above 20000 nM in [2]; 3170 nM in assay [3]; 3350 nM in assay [4]; 3440 nM in [5]; 2870 nM in assay [6]. Besides, the IC50 turned out to be 2840 nM in assay [7], 1980 nM in assay [8] and 2560 nM in assay [9].

Consider `O=C(Nc1ccc(-n2cc(-c3ccncc3)c(-c3ccc(Cl)c(O)c3)n2)cc1)Nc1ccc(Cl)c(C(F)(F)F)c1`, for which the IC50 was 1630 nM in [1]; 14900 nM in assay [2]; 1510 nM in assay [3]; 1700 nM in assay [4]; 1700 nM in assay [5]; 1320 nM in assay [6]. Further, the IC50 in assay [7] was 1530 nM; in assay [8] it was 1440 nM; in assay [9], 1430 nM.

On to `O=C(Nc1ccc(-n2cc(-c3ccncc3)c(-c3ccc(Cl)c(O)c3)n2)cc1)c1ccc(Cl)c(C(F)(F)F)c1`, for which the IC50 in assay [1] was determined as 1080 nM; in assay [2] it was 6800 nM; in assay [3] it was 2550 nM; in [4], 2030 nM; in assay [5] it was 1580 nM; in [6], 1200 nM. Moreover, the IC50 was determined as 1070 nM in assay [7], 360 nM in assay [8] and 840 nM in assay [9].

On to `O=C(Nc1ccc(-n2cc(-c3ccncc3)c(-c3ccc(Cl)c(O)c3)n2)cc1)Nc1cc(C(F)(F)F)cc(C(F)(F)F)c1`, for which the IC50 is 2010 nM in assay [1]; above 20000 nM in assay [2]; 2010 nM in assay [3]; 2230 nM in assay [4]; 1800 nM in [5]; 1770 nM in assay [6]. In addition, the IC50 in assay [7] was found to be 1670 nM; in assay [8] it was 1630 nM; in [9] it was 1760 nM.

As for `O=C(Nc1ccc(-n2cc(-c3ccncc3)c(-c3ccc(Cl)c(O)c3)n2)cc1)c1ccc(Cl)c(Cl)c1`, the IC50 in [1] was 2940 nM; in assay [2], 6700 nM; in [3] it was 4740 nM; in [4], 3220 nM; in assay [5], 4050 nM; in [6], 2730 nM. In addition, the IC50 in assay [7] worked out at 1150 nM; in assay [8] it was 1450 nM; in [9], 2350 nM. Further, the inhibition entry in [10] was “Dose-dependent effect”.

With `COc1cc(-c2nn(-c3ccc(NC(=O)c4ccc(Cl)c(C(F)(F)F)c4)cc3)cc2-c2ccncc2)ccc1Cl`, the IC50 in assay [1] is 2800 nM; in [2], 9800 nM; in assay [3], 5830 nM; in assay [4], 2180 nM; in [5], 3150 nM; in assay [6] it was 2520 nM. Moreover, the figures for the IC50 in [7], in [8] and in assay [9] were 1590 nM, 1560 nM and 1920 nM, respectively.

Take `O=C(Nc1ccc(-n2cc(-c3ccncc3)c(-c3ccc(Cl)c(O)c3)n2)cc1)c1cc(C(F)(F)F)cc(C(F)(F)F)c1`: the IC50 is 4880 nM in [1]; above 20000 nM in assay [2]; 8940 nM in assay [3]; 14400 nM in assay [4]; 6600 nM in assay [5]; 4110 nM in [6]. Further, the results for the IC50 in assay [7], in assay [8] and in assay [9] were 1550 nM, 2540 nM and 6340 nM, respectively.

In [2], `O=C(Nc1ccc(-n2cc(-c3ccncc3)c(-c3ccc(Cl)c(O)c3)n2)cc1)Nc1ccc(Cl)c(Cl)c1` yielded an IC50 of 13500 nM.

As for `COc1cc(-c2nn(-c3ccc(NC(=O)c4cc(Cl)cc(Cl)c4)cc3)cc2-c2ccncc2)ccc1Cl`, the IC50 in assay [1] is above 100000 nM; in [2] it was above 20000 nM; in assay [3], above 100000 nM; in [4], 4580 nM; in [5] it was above 100000 nM; in assay [6], above 100000 nM. The results for the IC50 in [7], in [8] and in [9] were 12000 nM, 3090 nM and 7390 nM, respectively.

Turning to `COc1cc(-c2nn(-c3ccc(NC(=O)c4cc(C(F)(F)F)cc(C(F)(F)F)c4)cc3)cc2-c2ccncc2)ccc1Cl`, in assay [2], the IC50 is above 20000 nM.

`CNC(=O)c1cc(Oc2ccc(NC(=O)Nc3ccc(Cl)c(C(F)(F)F)c3)cc2)ccn1` [SORAFENIB]: the IC50 in assay [2] worked out at 11500 nM.

Turning to `O=C(Nc1ccc(-n2cc(-c3ccncc3)c(-c3ccc(Cl)c(O)c3)n2)cc1)Nc1cccc(Cl)c1Cl`, the IC50 in assay [2] was 16800 nM.

`COc1cc(-c2nn(-c3ccc(NC(=O)Nc4cccc(Cl)c4Cl)cc3)cc2-c2ccncc2)ccc1Cl` returned an IC50 in assay [2] above 20000 nM.

As to `COc1cc(-c2nn(-c3ccc(NC(=O)Nc4cc(C(F)(F)F)cc(C(F)(F)F)c4)cc3)cc2-c2ccncc2)ccc1Cl`, the IC50 in assay [1] was 1930 nM; in [2] it was 11800 nM; in [3] it was 2300 nM; in assay [4], 1550 nM; in assay [5] it was 1700 nM; in assay [6], 1880 nM. Further, the IC50 in assay [7] was found to be 1530 nM; in assay [8], 1630 nM; in assay [9] it was 1990 nM.

The IC50 is the concentration that gives 50% inhibition. A high value points to lower potency.
